# Assay results published in ChEMBL document CHEMBL1932940, “Xanthohumol induces apoptosis in human malignant glioblastoma cells by increasing reactive oxygen species and activating MAPK pathways” (J Nat Prod, 2011).
# Calls of active or inactive are those of the source. No cut-off for these calls is given here.
# Experiments:
# [1] = system: T98G; test: Induction of apoptosis in human T98G cells at 20 uM after 48 hrs by flow cytometric analysis pretreated with 5 uM p38 inhibitor SB203580 for 1 hr; assay type: functional, cell-based
# In short: (§1)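 T98G pretreated with PD98059 (20 μM, 30 min), SB203580 (5 μM, 1 h) or SP600125 (5 μM, 1 h), then exposed to 20 μM for 48 h; hypodiploid nuclei quantified by propidium iodide flow cytometry. Means ± SEM, three experiments in triplicate.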
# [2] = system: T98G; test: Induction of apoptosis in human T98G cells at 20 uM after 48 hrs by flow cytometric analysis pretreated with 5 uM JNK inhibitor SP600125 for 1 hr; assay type: functional, cell-based; in short: as §1
# [3] = system: T98G; test: Anticancer activity against human T98G cells assessed as decrease in cell viability at 20 uM after 48 hrs by MTT assay; assay type: functional, cell-based
# In short: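 Cells (T98G, U87-MG, NHA; 3 × 10^4 per well) plated, next day exposed to serial dilutions (1−50 μM) for 48 h at 37 °C, 5% CO2. MTT (5 mg/mL) added for 3 h; crystals solubilized in 50% DMF/20% SDS pH 4.5; OD at 620 nm. Viability = % of DMSO (0.1% final) controls. Means ± SEM, three experiments in triplicate.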
# [4] = system: T98G; test: Induction of apoptosis in human T98G cells after 48 hrs by propidium iodide staining-based flow cytometric analysis; assay type: functional, cell-based
# In short: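 Cells treated 1−50 μM for 24 or 48 h, washed in PBS, resuspended in 0.1% sodium citrate, 0.1% Triton X-100, 50 μg/mL propidium iodide, 30 min at 4 °C in dark. Nuclei analyzed by flow cytometry, DNA on log scale, debris gated out; percent hypodiploid (sub-G1) nuclei reported. Three experiments in triplicate.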
# [5] = Toxicity in mouse; assay type: organism-based; conditions: in vivo
# [6] = system: T98G; test: Induction of apoptosis in human T98G cells assessed as caspase activation at 20 uM after 24 hrs pretreated with 25 uM pancaspase inhibitor Z-VAD-FMK; assay type: functional, cell-based
# In short: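 T98G pretreated with Z-VAD-FMK (25 μM), then exposed to test agent; apoptotic (hypodiploid) nuclei quantified by propidium iodide flow cytometry. Means ± SEM, three experiments in triplicate.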
# [7] = system: T98G; test: Induction of apoptosis in human T98G cells assessed as increase in caspase-3 expression level at 20 uM after 24 hrs by Western blot analysis; assay type: functional, cell-based
# In short: (§2)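 T98G exposed to 20 μM for various times (0−48 h), NAC 5 mM where stated. Total lysates, or digitonin-permeabilized cytosolic and mitochondrial fractions (10000g, 15 min, 4 °C) for cytochrome c, blotted for caspase-3, caspase-9, PARP (1:1000), Bcl-2 (1:500), cytochrome c; β-actin loading control; ECL detection. Three experiments.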
# [8] = system: T98G; test: Induction of apoptosis in human T98G cells assessed as increase in caspase-9 expression level at 20 uM after 8 hrs by Western blot analysis; assay type: functional, cell-based; in short: as §2
# [9] = system: T98G; test: Induction of apoptosis in human T98G cells assessed as increase in cleaved PARP protein level at 20 uM after 24 hrs by Western blot analysis; assay type: functional, cell-based; in short: as §2
# [10] = system: T98G; test: Induction of apoptosis in human T98G cells assessed as increase in mitochondrial depolarization at 20 uM by […] fluorescence analysis; assay type: functional, cell-based; conditions: TDE = time-dependent effect
# In short: (§3)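 T98G treated with 20 μM for 4−24 h (NAC 5 mM where stated), then loaded with 5 nM TMRE for 30 min at 37 °C; fluorescence by flow cytometry (FL-2); percentage of cells with depolarized mitochondria reported. Three experiments in triplicate (n = 3 for NAC set).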
# [11] = system: T98G; test: Induction of apoptosis in human T98G cells assessed as increase in mitochondrial depolarization at 20 uM after 4 hrs by […] fluorescence analysis; assay type: functional, cell-based; in short: as §3
# [12] = system: T98G; test: Induction of apoptosis in human T98G cells assessed as increase in mitochondrial depolarization at 20 uM after 24 hrs by […] fluorescence analysis; assay type: functional; in short: as §3
# [13] = system: T98G; test: Induction of apoptosis in human T98G cells assessed as increase in cytosolic cytochrome c release at 20 uM after 8 hrs by Western blot analysis; assay type: functional, cell-based; in short: as §2
# [14] = system: T98G; test: Induction of apoptosis in human T98G cells assessed as decrease in Bcl-2 expression at 20 uM by Western blot analysis; assay type: functional, cell-based; conditions: TDE = time-dependent effect; in short: as §2
# [15] = system: T98G; test: Induction of apoptosis in human T98G cells assessed as decrease in Bcl-2 expression at 20 uM after 48 hrs by Western blot analysis; assay type: functional, cell-based; in short: as §2
# [16] = system: T98G; test: Induction of apoptosis in human T98G cells assessed as increase in ROS production at 20 uM measured every 5 mins for 5 to 120 mins by DCFH-DA staining-based flow cytometric analysis; assay type: functional, cell-based
# In short: (§4)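 T98G incubated with 20 μM, with or without 5 mM NAC pretreatment, for 5−120 min or 24 h; washed, resuspended at 2 × 10^5 cells/mL in HBSS with 10 μM DCFH-DA, 20 min at 37 °C; DCF fluorescence read by flow cytometry (FL1), also viewed by fluorescence microscopy.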
# [17] = system: T98G; test: Induction of apoptosis in human T98G cells assessed as increase in ROS production at 20 uM measured every 5 mins for 5 to 120 mins by DCFH-DA staining-based flow cytometric analysis in presence of 5 mM NAC; assay type: functional, cell-based; in short: as §4
# [18] = system: T98G; test: Induction of apoptosis in human T98G cells assessed as increase in ROS production at 20 uM after 24 hrs by DCFH-DA staining-based flow cytometric analysis; assay type: functional, cell-based; in short: as §4
# [19] = system: T98G; test: Induction of apoptosis in human T98G cells assessed as increase in ROS production at 20 uM after 24 hrs by DCFH-DA staining-based flow cytometric analysis in presence of 5 mM NAC; assay type: functional, cell-based; in short: as §4
# [20] = system: T98G; test: Induction of apoptosis in human T98G cells assessed as increase in ROS production at 20 uM after 48 hrs by DCFH-DA staining-based flow cytometric analysis in presence of 5 mM NAC; assay type: functional, cell-based
# [21] = system: T98G; test: Induction of apoptosis in human T98G cells assessed as increase in ROS production at 20 uM after 48 hrs by DCFH-DA staining-based flow cytometric analysis in presence of 10 uM ascorbic acid; assay type: functional, cell-based
# [22] = system: T98G; test: Induction of apoptosis in human T98G cells assessed as decrease in mitochondrial depolarization at 20 uM after 24 hrs by […] fluorescence analysis in presence of 5 mM NAC; assay type: functional, cell-based; in short: as §3
# [23] = system: T98G; test: Induction of apoptosis in human T98G cells assessed as decrease in Bcl-2 expression at 20 uM after 48 hrs by Western blot analysis in presence of 5 mM NAC; assay type: functional, cell-based; in short: as §2
# [24] = system: T98G; test: Induction of apoptosis in human T98G cells assessed as cleavage PARP protein level at 20 uM after 24 hrs by Western blot analysis in presence of 5 mM NAC; assay type: functional, cell-based; in short: as §2
compound,measurement,setting,value
COc1cc(O)c(CC=C(C)C)c(O)c1C(=O)/C=C/c1ccc(O)cc1 [XANTHOHUMOL],Activity,[1],inactive
same,Activity,[2],Active
same,Activity,[3],Active
same,Activity,[4],Dose-dependent effect
same,LD50,[5],500 mg/kg
same,Activity,[6],inactive
same,Activity,[7],Active
same,Activity,[8],Active
same,Activity,[9],Active
same,Activity,[10],tde
same,Activity,[11],Active
same,Activity,[12],50%
same,Activity,[13],Active
same,Activity,[14],tde
same,Activity,[15],Active
same,Activity,[16],Active
same,Activity,[17],inactive
same,Activity,[18],Active
same,Activity,[19],inactive
same,Activity,[20],inactive
same,Activity,[21],inactive
same,Activity,[22],inactive
same,Activity,[23],inactive
same,Activity,[24],inactive
